ChEMBL document CHEMBL2169869, “Assay and inhibition of diacylglycerol lipase activity” (Bioorg Med Chem Lett, 2012)

Tests used:
[1] = target: T1, Diacylglycerol lipase-alpha (Homo sapiens) (UniProt Q9Y4D2); assay: Inhibition of human DAGLalpha expressed in HEK293T cell membrane using [14C]SAG substrate at 10 uM in presence of 0.05% Triton X-100 by scintillation counting based radio-TLC assay; type: cell membranes; details: HEK-293T
T1 sequence (whole entry): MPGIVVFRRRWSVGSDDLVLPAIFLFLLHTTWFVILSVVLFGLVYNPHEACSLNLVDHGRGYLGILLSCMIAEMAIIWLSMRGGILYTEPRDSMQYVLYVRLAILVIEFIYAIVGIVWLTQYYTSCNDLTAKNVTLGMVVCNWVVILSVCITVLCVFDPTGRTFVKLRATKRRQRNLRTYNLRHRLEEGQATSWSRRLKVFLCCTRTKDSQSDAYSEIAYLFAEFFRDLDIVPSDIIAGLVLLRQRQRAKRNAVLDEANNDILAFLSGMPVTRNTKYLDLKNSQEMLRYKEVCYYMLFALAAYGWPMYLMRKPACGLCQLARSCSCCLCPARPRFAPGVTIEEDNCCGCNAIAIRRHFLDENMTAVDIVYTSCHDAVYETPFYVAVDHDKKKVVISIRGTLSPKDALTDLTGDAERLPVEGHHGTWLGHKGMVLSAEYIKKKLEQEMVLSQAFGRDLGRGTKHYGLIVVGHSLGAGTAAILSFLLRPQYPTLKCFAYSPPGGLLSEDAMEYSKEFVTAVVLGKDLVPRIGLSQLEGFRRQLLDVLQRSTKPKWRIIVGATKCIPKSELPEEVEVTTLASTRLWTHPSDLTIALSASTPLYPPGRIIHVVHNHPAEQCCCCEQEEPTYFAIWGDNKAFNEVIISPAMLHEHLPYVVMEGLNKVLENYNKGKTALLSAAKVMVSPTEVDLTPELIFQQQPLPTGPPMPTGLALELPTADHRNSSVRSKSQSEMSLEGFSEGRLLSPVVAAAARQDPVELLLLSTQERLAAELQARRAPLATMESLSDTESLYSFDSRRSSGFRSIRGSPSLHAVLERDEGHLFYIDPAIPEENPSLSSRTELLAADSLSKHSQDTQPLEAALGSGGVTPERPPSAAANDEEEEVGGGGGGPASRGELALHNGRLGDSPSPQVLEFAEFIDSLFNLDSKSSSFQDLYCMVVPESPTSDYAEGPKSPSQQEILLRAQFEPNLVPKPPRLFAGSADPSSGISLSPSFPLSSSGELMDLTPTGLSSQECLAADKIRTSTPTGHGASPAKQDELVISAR
In short: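 Sonicated HEK293T protein (100 μg) in 50 mM Tris pH 7.4 with 10 mM CaCl2. Inhibitor in DMSO (10% DMSO standard) preincubated 15 min at 37 °C. [14C]SAG was added to 20 μM final for 20 min at 37 °C, with Triton X-100 where the line states it. Quenched with 2:1 CHCl3/MeOH. Silica TLC in CHCl3/MeOH/NH4OH 86:14:0.75, then 12 h phosphorimaging. Activity = (2-AG+AA)/(2-AG+AA+SAG). Background-subtracted; n=1–2.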

[2] = target: T1, Diacylglycerol lipase-alpha (Homo sapiens); assay: Inhibition of human DAGLalpha expressed in HEK293T cell membrane using [14C]SAG substrate at 10 uM in presence of 0.05% Triton X-100 by […]; type: cell-based; details: HEK-293T
[3] = target: T2, Fatty-acid amide hydrolase 1 (Rattus norvegicus) (UniProt P97612); assay: Inhibition of rat histidine tagged FAAH expressed in Escherichia coli at 10 uM by coumarin ester substrate fluorescence assay
T2 sequence (whole entry): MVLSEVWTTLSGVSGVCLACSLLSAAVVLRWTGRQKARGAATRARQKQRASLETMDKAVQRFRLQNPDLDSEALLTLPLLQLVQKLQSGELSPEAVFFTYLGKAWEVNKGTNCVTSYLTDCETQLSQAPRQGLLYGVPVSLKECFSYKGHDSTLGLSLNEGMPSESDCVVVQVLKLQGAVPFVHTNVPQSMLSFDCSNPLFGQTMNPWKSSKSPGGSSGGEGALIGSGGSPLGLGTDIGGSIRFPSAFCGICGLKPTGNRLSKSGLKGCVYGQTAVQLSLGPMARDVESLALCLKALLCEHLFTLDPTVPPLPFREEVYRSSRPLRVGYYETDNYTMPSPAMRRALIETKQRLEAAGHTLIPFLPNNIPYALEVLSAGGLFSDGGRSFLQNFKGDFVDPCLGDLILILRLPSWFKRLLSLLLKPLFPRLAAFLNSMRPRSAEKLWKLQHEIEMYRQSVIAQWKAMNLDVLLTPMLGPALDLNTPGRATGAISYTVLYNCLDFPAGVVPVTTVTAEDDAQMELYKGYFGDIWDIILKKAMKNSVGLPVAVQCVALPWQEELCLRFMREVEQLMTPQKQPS

CCCCCCCCCCC[C@@H](C[C@@H]1OC(=O)[C@H]1CCCCCC)OC(=O)[C@@H](NC=O)[C@@H](C)CC
inhibition [1]: 98%
inhibition [2]: 99%
inhibition [3]: 7%

CCCCCCCCCCC[C@@H](C[C@@H]1OC(=O)[C@H]1CCCCCC)OC(=O)[C@H](CC)NC=O
inhibition [1]: 99%
inhibition [2]: 100%
inhibition [3]: 12%

CCCCCCCCCCC[C@@H](C[C@@H]1OC(=O)[C@H]1CCCCCC)OC(=O)[C@H](CC(C)C)NC=O [ORLISTAT]
inhibition [1]: 100%
inhibition [3]: 6%

CCCCCCCCCCC[C@@H](C[C@@H]1OC(=O)[C@H]1CCCCCC)OC(=O)[C@H](NC=O)[C@H](C)CC
inhibition [1]: 78%
inhibition [2]: 98%
inhibition [3]: 28%

CCCCCCCCCCC[C@@H](C[C@@H]1OC(=O)[C@H]1CCCCCC)OC(=O)[C@H](NC=O)[C@@H](C)CC
inhibition [1]: 86%
inhibition [2]: 98%
inhibition [3]: 0%

O=C(Oc1ccc([N+](=O)[O-])cc1)N1CCC(C(O)(c2ccc3c(c2)OCO3)c2ccc3c(c2)OCO3)CC1
inhibition [3]: 97%

CCCCCCCCCCC[C@@H](C[C@@H]1OC(=O)[C@H]1CCCCCC)OC(=O)[C@@H](NC=O)[C@H](C)CC
inhibition [1]: 95%
inhibition [2]: 99%
inhibition [3]: 3%
